We go through 34 compounds from ChEMBL document CHEMBL1938380, “Indole RSK inhibitors. Part 1: discovery and initial SAR” (Bioorg Med Chem Lett, 2012).

The target of assay [1] is T1, Ribosomal protein S6 kinase alpha-3 (Homo sapiens, UniProt P51812). In words: Inhibition of RSK2-mediated CREB phosphorylation in HeLa cells expressing luciferase reporter gene. It counts as cell-based.
In assay [2] the target is T1, Ribosomal protein S6 kinase alpha-3. Briefly: Inhibition of RSK2 phosphorylation by luminescence assay. In short, it runs like this:
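Soluble RSK2 enzyme; its phosphorylation activity was read out in a luminescent kinase assay format adapted from a published method.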

T1 sequence (P51812 whole entry): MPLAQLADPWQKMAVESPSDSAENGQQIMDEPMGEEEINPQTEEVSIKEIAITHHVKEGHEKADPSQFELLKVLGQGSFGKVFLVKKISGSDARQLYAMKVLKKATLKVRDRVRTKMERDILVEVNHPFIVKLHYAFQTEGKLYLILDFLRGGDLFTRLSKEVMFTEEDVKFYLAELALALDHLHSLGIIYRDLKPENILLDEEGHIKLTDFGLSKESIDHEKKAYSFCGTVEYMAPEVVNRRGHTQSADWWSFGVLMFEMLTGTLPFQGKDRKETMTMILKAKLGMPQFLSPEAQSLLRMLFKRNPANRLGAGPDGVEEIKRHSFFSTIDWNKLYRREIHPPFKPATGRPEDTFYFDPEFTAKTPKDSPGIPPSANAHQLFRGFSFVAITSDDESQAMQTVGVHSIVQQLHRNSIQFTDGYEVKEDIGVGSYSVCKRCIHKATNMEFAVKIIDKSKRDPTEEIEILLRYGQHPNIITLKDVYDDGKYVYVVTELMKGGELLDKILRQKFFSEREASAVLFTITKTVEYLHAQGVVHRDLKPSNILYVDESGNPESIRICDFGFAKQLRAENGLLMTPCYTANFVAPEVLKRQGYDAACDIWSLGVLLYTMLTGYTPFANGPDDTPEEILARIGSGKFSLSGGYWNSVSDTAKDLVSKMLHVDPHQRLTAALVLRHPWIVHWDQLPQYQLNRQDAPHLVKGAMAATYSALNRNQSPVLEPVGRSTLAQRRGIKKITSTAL

Compound `CC1CCNC(=O)c2cc3ccc(C(=O)Nc4cccnc4)cc3n21` (centres undefined) showed an IC50 in assay [1] of 890 nM. In assay [2], `O=C(Nc1cccnc1)c1ccc2cc3n(c2c1)CC1(CC1)CNC3=O` gave a concentration for half-maximal inhibition (IC50) of 410 nM. On the same count and under the same terms, as for `O=C(Nc1cccnc1)c1ccc2cc3n(c2c1)CC1(CCOCC1)CNC3=O`, the figure is over 10000 nM; as for `CC1CCn2c(cc3ccc(C(=O)Nc4cccnc4)cc32)C(=O)N1` (centres undefined), 2500 nM.

For the compound `CC1CNC(=O)c2cc3ccc(C(=O)Nc4cccnc4)cc3n21` (centres undefined), the IC50 in assay [2] stood at 170 nM; in assay [1], 1630 nM.

With `CC1(C)CNC(=O)c2cc3ccc(C(=O)Nc4cccnc4)cc3n21`, the 50% inhibitory concentration (IC50) in assay [2] was 210 nM; in assay [1] it was 1550 nM.

With `NCC1Cn2c(cc3ccc(C(=O)Nc4cccnc4)cc32)C(=O)N1` (centres undefined), half-maximal inhibition in assay [2] (IC50) was put at 970 nM. Still for that read-out and setting: as for `NC(=O)c1ccc2cc3n(c2c1)CCCNC3=O`, the figure is 9100 nM; as for `O=C(NC1CCCCC1)c1ccc2cc3n(c2c1)CCCNC3=O`, over 10000 nM. In assay [1], `O=C(Nc1ccccc1)c1ccc2cc3n(c2c1)CCCNC3=O` yielded an IC50 of 1930 nM. Consider `O=C(Nc1ccc(Cl)cc1)c1ccc2cc3n(c2c1)CCCNC3=O`, for which the concentration for half-maximal inhibition (IC50) in assay [2] worked out at 180 nM. For the compound `NC(=O)c1ccccc1NC(=O)c1ccc2cc3n(c2c1)CCCNC3=O`, the IC50 in assay [1] was found to be 560 nM. For the compound `O=C(Nc1ccncc1)c1ccc2cc3n(c2c1)CCCNC3=O`, the IC50 in assay [2] is 34 nM; in assay [1], 620 nM. For `O=C(Nc1ccccn1)c1ccc2cc3n(c2c1)CCCNC3=O`, in assay [1], the midpoint of inhibition, the IC50, lay at 2630 nM.

`O=C(Nc1ncccn1)c1ccc2cc3n(c2c1)CCCNC3=O`: in assay [2], the half-inhibitory concentration (IC50) is over 10000 nM. As to `O=C(NCc1cccnc1)c1ccc2cc3n(c2c1)CCCNC3=O`, the concentration for half-maximal inhibition (IC50) in assay [2] and in assay [1] was over 10000 nM each time. For `O=C(Nc1ncc[nH]1)c1ccc2cc3n(c2c1)CCCNC3=O`, the concentration for half-maximal inhibition (IC50) in assay [1] stood at 290 nM. Same read-out and setting: the value for `O=C(Nc1cn[nH]c1)c1ccc2cc3n(c2c1)CCCNC3=O` was over 10000 nM.

`Cn1nccc1NC(=O)c1ccc2cc3n(c2c1)CCCNC3=O` had a concentration for half-maximal inhibition (IC50) in assay [2] of over 1000 nM. Regarding `O=C(Nc1cnc2ccccc2c1)c1ccc2cc3n(c2c1)CCCNC3=O`, it took 340 nM to reach half-maximal inhibition in assay [1] (IC50). On the same count and under the same terms, the value for `CC(C)n1ncc2cc(NC(=O)c3ccc4cc5n(c4c3)CCCNC5=O)cnc21` was 840 nM. In the case of `O=C(Nc1ccc2ccccc2n1)c1ccc2cc3n(c2c1)CCCNC3=O`, the IC50 in assay [2] was 68 nM; in assay [1], 1130 nM. The compound `O=C(Nc1nc2ccccc2s1)c1ccc2cc3n(c2c1)CCCNC3=O` returned an IC50 in assay [2] of over 10000 nM. The compound `O=C(Nc1nc2ccccc2o1)c1ccc2cc3n(c2c1)CCCNC3=O` registered an IC50 in assay [1] of over 10000 nM. Turning to `O=C(Nc1nc2ccccc2[nH]1)c1ccc2cc3n(c2c1)CCCNC3=O`, the half-inhibitory concentration (IC50) was 4 nM in assay [2] and over 10000 nM in assay [1]. On to `O=C(Nc1cccnc1)c1ccc2cc3n(c2c1)CCCNC3=O`, for which the IC50 in assay [2] came to 240 nM; in assay [1] it was 1940 nM. The compound `CC1Cn2c(cc3ccc(C(=O)Nc4cccnc4)cc32)C(=O)N1` (centres undefined) came in with a 50% inhibitory concentration (IC50) in assay [2] of 350 nM. As for `CC1CNC(=O)c2cc3ccc(C(=O)Nc4cccnc4)cc3n2C1` (centres undefined), the IC50 in assay [2] is 1200 nM; in assay [1], 4890 nM.

As for `NCC1CNC(=O)c2cc3ccc(C(=O)Nc4cccnc4)cc3n2C1` (centres undefined), in assay [2], half-maximal inhibition (IC50) required 1800 nM.

In the case of `O=C(Nc1nccs1)c1ccc2cc3n(c2c1)CCCNC3=O`, 2200 nM corresponded to half-maximal inhibition in assay [2] (IC50). With `O=C(Nc1cccnc1)c1ccc2cc3n(c2c1)CCNC3=O`, the figures for the concentration for half-maximal inhibition (IC50) in assay [2] and in assay [1] were 730 nM and over 10000 nM, respectively. In the case of `C[C@@H]1CNC(=O)c2cc3ccc(C(=O)Nc4cccnc4)cc3n2[C@@H]1C` (relative stereo), it took 240 nM to reach half-maximal inhibition in assay [2] (IC50). Regarding `C[C@@H]1NC(=O)c2cc3ccc(C(=O)Nc4cccnc4)cc3n2[C@@H]1C` (relative stereo), the half-inhibitory concentration (IC50) turned out to be 45 nM in assay [2] and 840 nM in assay [1].

In assay [2], `C[C@@H]1[C@@H](C)NC(=O)c2cc3ccc(C(=O)Nc4cccnc4)cc3n21` (relative stereo) had an IC50 of 871 nM.

The term IC50 denotes the point on the concentration scale where inhibition reaches its midpoint. Low values mean greater potency in that assay, high ones weaker potency in that assay.
